According to ChEMBL document CHEMBL4364301 (Eur J Med Chem, 2019):

Experiments:
Format in all cases: functional
LNCaP [1] = test: Antiproliferative activity against human LNCAP cells assessed as T/C value at 1 x 10^-2 uM incubated for 96 hrs by propidium iodide based 2D monolayer assay
Procedure, shortened: (§1)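 Cells were kept in RPMI 1640 with 25 mM HEPES, 10% FCS and gentamicin at 37 °C under 5% CO2, and plated at 4,000-20,000 cells/well. After 24 h recovery, compound in medium or medium alone (control wells) was added at 10 half-log concentrations from 0.0032 to 100 µM, in triplicate, with at most 0.3% DMSO. After 96 h, wells were PBS-washed, stained with 7 µg/ml PI and 0.1% Triton X-100, and fluorescence read at 530/620 nm. IC50 came from a 4-parameter fit, geometric mean.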

LNCaP [2] = test: Antiproliferative activity against human LNCAP cells assessed as reduction in cell growth incubated for 96 hrs by propidium iodide based 2D monolayer assay
Procedure, shortened: as §1, with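 “After” for “Cells were kept in RPMI 1640 with 25 mM HEPES, 10% FCS and gentamicin at 37 °C under 5% CO2, and plated at 4,000-20,000 cells/well. After”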

VCaP [3] = test: Antiproliferative activity against human VCaP cells assessed as T/C value at 3.2 x 10^-3 uM incubated for 96 hrs by propidium iodide based 2D monolayer assay
Procedure, shortened: (§2)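 VCaP cells in RPMI 1640 with 10% FCS at 37 °C, 5% CO2, seeded 4,000–20,000 cells/well and left 24 h before dosing. Compounds from DMSO stocks were diluted in half-log steps in medium, 10 concentrations 0.0032–100 μM, triplicate wells, max 0.3% DMSO. After 96 h, cells were washed, stained with 7 μg/ml propidium iodide plus 0.1% Triton X-100 for 1–2 h at room temperature, and fluorescence read at ex 530/em 620 nm.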

LNCaP [4] = test: Antiproliferative activity against human LNCAP cells assessed as T/C value at 3.2 uM incubated for 96 hrs by propidium iodide based 2D monolayer assay; procedure, shortened: as §1
DU-145 [5] = test: Antiproliferative activity against human DU145 cells assessed as T/C value at 3.2 x 10^1 uM incubated for 96 hrs by propidium iodide based 2D monolayer assay; procedure, shortened: as §1
LNCaP [6] = test: Antiproliferative activity against human LNCAP cells assessed as T/C value at 1 x 10^2 uM incubated for 96 hrs by propidium iodide based 2D monolayer assay; procedure, shortened: as §1
CWR22R [7] = test: Antiproliferative activity against human 22Rv1 cells assessed as T/C value at 1 x 10^-1 uM incubated for 96 hrs by propidium iodide based 2D monolayer assay; procedure, shortened: as §1
VCaP [8] = test: Antiproliferative activity against human VCaP cells assessed as T/C value at 1 x 10^-1 uM incubated for 96 hrs by propidium iodide based 2D monolayer assay; procedure, shortened: as §1
VCaP [9] = test: Antiproliferative activity against human VCaP cells assessed as T/C value at 1 x 10^2 uM incubated for 96 hrs by propidium iodide based 2D monolayer assay; procedure, shortened: as §1
DU-145 [10] = test: Antiproliferative activity against human DU145 cells assessed as T/C value at 3.2 x 10^-3 uM incubated for 96 hrs by propidium iodide based 2D monolayer assay
Procedure, shortened: as §1, with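 “After” for “Cells were kept in RPMI 1640 with 25 mM HEPES, 10% FCS and gentamicin at 37 °C under 5% CO2, and plated at 4,000-20,000 cells/well. After”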

DU-145 [11] = test: Antiproliferative activity against human DU145 cells assessed as reduction in cell growth incubated for 96 hrs by propidium iodide based 2D monolayer assay; conditions: DU-145, 96 h
Procedure, shortened: as §1, with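 “After” for “Cells were kept in RPMI 1640 with 25 mM HEPES, 10% FCS and gentamicin at 37 °C under 5% CO2, and plated at 4,000-20,000 cells/well. After”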

CWR22R [12] = test: Antiproliferative activity against human 22Rv1 cells assessed as T/C value at 1 x 10^2 uM incubated for 96 hrs by propidium iodide based 2D monolayer assay; procedure, shortened: as §1
VCaP [13] = test: Antiproliferative activity against human VCaP cells assessed as T/C value at 1 x 10^-2 uM incubated for 96 hrs by propidium iodide based 2D monolayer assay; procedure, shortened: as §1
DU-145 [14] = test: Antiproliferative activity against human DU145 cells assessed as T/C value at 3.2 uM incubated for 96 hrs by propidium iodide based 2D monolayer assay; procedure, shortened: as §1
VCaP [15] = test: Antiproliferative activity against human VCaP cells assessed as T/C value at 3.2 x 10^1 uM incubated for 96 hrs by propidium iodide based 2D monolayer assay; procedure, shortened: as §2
DU-145 [16] = test: Antiproliferative activity against human DU145 cells assessed as T/C value at 1 uM incubated for 96 hrs by propidium iodide based 2D monolayer assay
Procedure, shortened: as §1, with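 “After” for “Cells were kept in RPMI 1640 with 25 mM HEPES, 10% FCS and gentamicin at 37 °C under 5% CO2, and plated at 4,000-20,000 cells/well. After”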

VCaP [17] = test: Antiproliferative activity against human VCaP cells assessed as T/C value at 1 x 10^1 uM incubated for 96 hrs by propidium iodide based 2D monolayer assay; procedure, shortened: as §1
LNCaP [18] = test: Antiproliferative activity against human LNCAP cells assessed as T/C value at 1 uM incubated for 96 hrs by propidium iodide based 2D monolayer assay; procedure, shortened: as §1
LNCaP [19] = test: Antiproliferative activity against human LNCAP cells assessed as T/C value at 1 x 10^-1 uM incubated for 96 hrs by propidium iodide based 2D monolayer assay; procedure, shortened: as §1
VCaP [20] = test: Antiproliferative activity against human VCaP cells assessed as T/C value at 3.2 uM incubated for 96 hrs by propidium iodide based 2D monolayer assay; procedure, shortened: as §1
VCaP [21] = test: Antiproliferative activity against human VCaP cells assessed as T/C value at 1 uM incubated for 96 hrs by propidium iodide based 2D monolayer assay; procedure, shortened: as §1
CWR22R [22] = test: Antiproliferative activity against human 22Rv1 cells assessed as T/C value at 1 uM incubated for 96 hrs by propidium iodide based 2D monolayer assay; procedure, shortened: as §1
DU-145 [23] = test: Antiproliferative activity against human DU145 cells assessed as T/C value at 1 x 10^2 uM incubated for 96 hrs by propidium iodide based 2D monolayer assay; procedure, shortened: as §1
CWR22R [24] = test: Antiproliferative activity against human 22Rv1 cells assessed as reduction in cell growth incubated for 96 hrs by propidium iodide based 2D monolayer assay; conditions: 22Rv1, 96 h
Procedure, shortened: as §1, with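 “After” for “Cells were kept in RPMI 1640 with 25 mM HEPES, 10% FCS and gentamicin at 37 °C under 5% CO2, and plated at 4,000-20,000 cells/well. After”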

CWR22R [25] = test: Antiproliferative activity against human 22Rv1 cells assessed as T/C value at 3.2 x 10^-1 uM incubated for 96 hrs by propidium iodide based 2D monolayer assay; procedure, shortened: as §1
LNCaP [26] = test: Antiproliferative activity against human LNCAP cells assessed as T/C value at 3.2 x 10^-3 uM incubated for 96 hrs by propidium iodide based 2D monolayer assay; procedure, shortened: as §1
DU-145 [27] = test: Antiproliferative activity against human DU145 cells assessed as T/C value at 1 x 10^1 uM incubated for 96 hrs by propidium iodide based 2D monolayer assay
Procedure, shortened: as §1, with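 “After” for “Cells were kept in RPMI 1640 with 25 mM HEPES, 10% FCS and gentamicin at 37 °C under 5% CO2, and plated at 4,000-20,000 cells/well. After”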

LNCaP [28] = test: Antiproliferative activity against human LNCAP cells assessed as T/C value at 3.2 x 10^1 uM incubated for 96 hrs by propidium iodide based 2D monolayer assay; procedure, shortened: as §1
DU-145 [29] = test: Antiproliferative activity against human DU145 cells assessed as T/C value at 3.2 x 10^-2 uM incubated for 96 hrs by propidium iodide based 2D monolayer assay
Procedure, shortened: as §1, with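 “After” for “Cells were kept in RPMI 1640 with 25 mM HEPES, 10% FCS and gentamicin at 37 °C under 5% CO2, and plated at 4,000-20,000 cells/well. After”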

CWR22R [30] = test: Antiproliferative activity against human 22Rv1 cells assessed as T/C value at 3.2 x 10^-2 uM incubated for 96 hrs by propidium iodide based 2D monolayer assay; procedure, shortened: as §1
VCaP [31] = test: Antiproliferative activity against human VCaP cells assessed as reduction in cell growth incubated for 96 hrs by propidium iodide based 2D monolayer assay; procedure, shortened: as §2
LNCaP [32] = test: Antiproliferative activity against human LNCAP cells assessed as T/C value at 3.2 x 10^-2 uM incubated for 96 hrs by propidium iodide based 2D monolayer assay; procedure, shortened: as §1

Compound | T/C (LNCaP [1]) [%] | IC50 (LNCaP [2]) [µM] | IC70 (LNCaP [2]) [µM] | T/C (VCaP [3]) [%] | T/C (LNCaP [4]) [%] | T/C (DU-145 [5]) [%] | T/C (LNCaP [6]) [%] | T/C (CWR22R [7]) [%] | T/C (VCaP [8]) [%] | T/C (VCaP [9]) [%] | T/C (DU-145 [10]) [%] | IC50 (DU-145 [11]) [µM] | IC70 (DU-145 [11]) [µM] | T/C (CWR22R [12]) [%] | T/C (VCaP [13]) [%] | T/C (DU-145 [14]) [%] | T/C (VCaP [15]) [%] | T/C (DU-145 [16]) [%] | T/C (VCaP [17]) [%] | T/C (LNCaP [18]) [%] | also measured
CC(O)(CSc1cc(C(F)(F)F)cc(C(F)(F)F)c1)C(=O)Nc1cccc(C(F)(F)C(F)(F)F)c1 (racemic) | 93 | 3.9 | 4.68 | 104 | 72 | 8 | 7 | 106 | 115 | 11 | 117 | 8.9 | 9.6 | 5 | 107 | 133 | 20 | 134 | 38 | 107 | T/C (LNCaP [19]): 97%; T/C (VCaP [20]): 102%; T/C (VCaP [21]): 93%; T/C (CWR22R [22]): 107%; T/C (DU-145 [23]): 2%; IC50 (CWR22R [24]): 4.2 µM; IC70 (CWR22R [24]): 5.41 µM; T/C (CWR22R [25]): 107%; T/C (LNCaP [26]): 90%; T/C (DU-145 [27]): 22%; T/C (LNCaP [28]): 6%; T/C (DU-145 [29]): 123%; T/C (CWR22R [30]): 112%; IC50 (VCaP [31]): 8.6 µM; IC70 (VCaP [31]): 11.7 µM; T/C (LNCaP [32]): 99%
CC(O)(COc1cc(C(F)(F)F)cc(C(F)(F)F)c1)C(=O)Nc1ccc(S(F)(F)(F)(F)F)cc1 (racemic) | 88 | 2.3 | 2.97 | 101 | 26 | 5 | 3 | 104 | 99 | 5 | 102 | 8.6 | 9.21 | 4 | 95 | 117 | 6 | 118 | 23 | 90 | T/C (LNCaP [19]): 99%; T/C (VCaP [20]): 37%; T/C (VCaP [21]): 88%; T/C (CWR22R [22]): 108%; T/C (DU-145 [23]): 1%; IC50 (CWR22R [24]): 7 µM; IC70 (CWR22R [24]): 8.27 µM; T/C (CWR22R [25]): 109%; T/C (LNCaP [26]): 90%; T/C (DU-145 [27]): 15%; T/C (LNCaP [28]): 2%; T/C (DU-145 [29]): 105%; T/C (CWR22R [30]): 99%; IC50 (VCaP [31]): 2.6 µM; IC70 (VCaP [31]): 4.53 µM; T/C (LNCaP [32]): 100%
CC1(C)C(=O)N(c2cccc(S(F)(F)(F)(F)F)c2)C(=S)N1c1cccc(C(F)(F)F)c1 | 94 | 3.4 | 4.31 | 104 | 63 | 85 | 22 | 96 | 80 | 60 | 101 | 100 | > 100 | 55 | 82 | 105 | 63 | 108 | 74 | 74 | T/C (LNCaP [19]): 91%; T/C (VCaP [20]): 71%; T/C (VCaP [21]): 84%; T/C (CWR22R [22]): 85%; T/C (DU-145 [23]): 76%; IC50 (CWR22R [24]): 100 µM; IC70 (CWR22R [24]): > 100 µM; T/C (CWR22R [25]): 98%; T/C (LNCaP [26]): 92%; T/C (DU-145 [27]): 83%; T/C (LNCaP [28]): 33%; T/C (DU-145 [29]): 96%; T/C (CWR22R [30]): 96%; IC50 (VCaP [31]): 100 µM; IC70 (VCaP [31]): > 100 µM; T/C (LNCaP [32]): 73%
